Most compounds without a hit are left out; they make up all but 1.7% or so of the library.
SUMO1-SIM PPI – modulators of SUMO1 protein-protein interactions, primary screen, biochemical, uHTS. Small ubiquitin-related modifier 1 (Homo sapiens), P63165. SUMO1 binding to a labelled peptide, TR-FRET, 1 h. inhibition, % at 20 µM. 0.33% of 360,000 active. AID 602429, 2012; in the data active = inhibition above about 37%
STEP inh – STEP phosphatase inhibitors, primary screen, biochemical, fluorescence intensity, uHTS; Tyrosine-protein phosphatase non-receptor type 5 (Homo sapiens), P54829; recombinant STEP, OMFP fluorogenic substrate; inhibition, % at 20 µM; 0.25% of 360,000 active; AID 588621, 2011;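 active = inhibition at 20 µM, scaled per plate between control wells, above about 37%, limit read from the data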;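 note: 0% = DMSO with enzyme and substrate and 100% = substrate only without enzyme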
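material = STEP tyrosine phosphatase | reagent = fluorogenic phosphatase substrate OMFP at 25 µM final | doses = single compound dose of 20 µM, 1% DMSO final | schedule = 20 min reaction, room temperature, in the dark | measured by = fluorescence, 480/540 nm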
LMPTP inh – LMPTP phosphatase inhibitors, primary screen, biochemical, fluorescence intensity, uHTS | recombinant LMPTP-A, OMFP fluorogenic substrate | inhibition, % at 20 µM | 0.22% of 360,000 active | AID 651560, 2012 | Low molecular weight phosphotyrosine protein phosphatase (Homo sapiens), P24666;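 active = compounds that cut the enzyme signal by at least half of the control window in the single-dose screen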;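 note: plate controls were DMSO wells with enzyme plus substrate for no effect and substrate without enzyme for full effect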
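Test system: LMPTP-A, protein tyrosine phosphatase of low molecular weight; Input: 0.625 nM enzyme; Incubation: 50 min dark incubation at room temperature; Signal: endpoint fluorescence intensity from OMFP dephosphorylation; Read-out basis: % inhibition versus control wells.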
DNMT1 inh – human DNMT1 methyltransferase inhibitors, primary screen, biochemical, molecular beacon, fluorescence, HinP1I cleavage, uHTS | DNA (cytosine-5)-methyltransferase 1 (Homo sapiens), P26358 | inhibition (reported as % activation of signal), % at 10 µM | 0.83% of 360,000 active | AID 588458, 2011; in the data active = inhibition above about 50%
Target sequence (P26358 504-1616 limits assumed): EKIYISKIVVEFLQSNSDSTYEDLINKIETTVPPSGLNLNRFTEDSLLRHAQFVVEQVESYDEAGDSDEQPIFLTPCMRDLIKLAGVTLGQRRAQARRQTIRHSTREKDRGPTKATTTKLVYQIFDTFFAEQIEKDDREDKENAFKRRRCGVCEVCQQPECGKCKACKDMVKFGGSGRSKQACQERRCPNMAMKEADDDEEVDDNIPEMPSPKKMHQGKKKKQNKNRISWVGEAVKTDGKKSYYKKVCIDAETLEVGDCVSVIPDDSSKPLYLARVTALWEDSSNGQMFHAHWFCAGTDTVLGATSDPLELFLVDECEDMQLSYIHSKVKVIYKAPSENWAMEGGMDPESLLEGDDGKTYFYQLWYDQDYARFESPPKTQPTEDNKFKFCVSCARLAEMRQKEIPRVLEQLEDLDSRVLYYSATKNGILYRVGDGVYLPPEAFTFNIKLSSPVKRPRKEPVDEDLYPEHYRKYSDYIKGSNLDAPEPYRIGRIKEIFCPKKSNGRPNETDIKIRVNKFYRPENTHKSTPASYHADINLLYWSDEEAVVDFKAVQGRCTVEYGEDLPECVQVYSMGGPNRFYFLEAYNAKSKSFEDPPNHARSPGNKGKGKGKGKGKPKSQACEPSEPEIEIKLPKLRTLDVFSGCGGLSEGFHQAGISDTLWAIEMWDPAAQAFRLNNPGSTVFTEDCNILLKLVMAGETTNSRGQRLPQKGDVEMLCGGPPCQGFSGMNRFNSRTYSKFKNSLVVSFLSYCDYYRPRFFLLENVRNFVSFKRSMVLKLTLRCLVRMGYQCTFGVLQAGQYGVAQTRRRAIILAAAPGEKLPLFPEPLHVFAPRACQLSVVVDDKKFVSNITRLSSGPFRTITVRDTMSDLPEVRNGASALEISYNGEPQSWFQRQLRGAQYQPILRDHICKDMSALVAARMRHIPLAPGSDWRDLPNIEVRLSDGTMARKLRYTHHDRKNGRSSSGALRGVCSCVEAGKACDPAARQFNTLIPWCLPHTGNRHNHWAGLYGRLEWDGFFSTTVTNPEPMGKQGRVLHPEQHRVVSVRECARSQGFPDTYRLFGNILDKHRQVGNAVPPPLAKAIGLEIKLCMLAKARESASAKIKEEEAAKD
Scp-1 inhibitor – Scp-1 phosphatase inhibitors, primary screen, biochemical, colorimetric, uHTS; 0.88% of 340,000 active; Recombinant Scp1, phosphopeptide, malachite green phosphate absorbance; inhibition, % at 20 µM; Carboxy-terminal domain RNA polymerase II polypeptide A small phosphatase 1 (Homo …;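 active = inhibition above about 50% at 20 µM, limit read from the data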;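 note: plate controls were DMSO wells with enzyme for no effect and wells lacking enzyme for full effect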
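Test system: SCP-1 phosphatase catalytic domain, residues 76-261 | Compound dosing: One concentration, 20 µM, with 1.0% DMSO | Schedule: 45 min room-temperature reaction, 5 min colour, 30 min stabiliser | Detection: Absorbance at 630 nm | Read-out basis: % inhibition of SCP-1 phosphate liberation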
STEP inh conf – STEP phosphatase inhibitor hit confirmation, biochemical, fluorescence intensity, single concentration; recombinant STEP, OMFP fluorogenic substrate; 32% of 520 active; inhibition, % at 20 µM; shares compounds with STEP inh; AID 623866, 2012; call rule not given here;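 note: 0% = enzyme with substrate plus DMSO and 100% = substrate without enzyme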
Starred values were filed as active, the others as inactive; / = no result given.

SMILES | SUMO1-SIM PPI | STEP inh | LMPTP inh | DNMT1 inh | Scp-1 inhibitor | STEP inh conf
C/C(=N\S(=O)(=O)c1ccc(C)cc1)N1CCCCC1 | 0 | -3 | 0 | 5 | -2 | /
NC(=O)C1(N2CCCCC2)CCN(C(=S)Nc2ccc(S(N)(=O)=O)cc2)CC1 | -2 | 92* | -1 | -3 | -4 | 63*
CC(=O)c1sc(NC(=O)c2ccc(F)c(F)c2)nc1C | -10 | 58* | 42 | 1 | 44 | 16
CSCc1ccc(C(=O)NCc2ccc(F)cc2)cc1 | 0 | -2 | 1 | -3 | 0 | /
CC(C)Cc1ccc(-c2cc3nc(NCC4CC4)ccn3n2)cc1 | -1 | -4 | 3 | 7 | / | /
CN1CCN(C(=O)CN(c2ccccc2)S(=O)(=O)N(C)C)CC1 | / | / | / | / | -6 | /
S=c1nc[nH]c2c1ncn2-c1ccc(Cl)cc1 | 5 | 86* | 1 | 7 | 5 | 38*
Cc1cccc(C(=O)NCC(=O)N(C)Cc2nc3ccccc3c(=O)[nH]2)c1 | 0 | 97* | 0 | 3 | -2 | 5
C=C(CCO)C1=CCN(S(=O)C(C)(C)C)[C@H]1CCO (some centres undefined) | -2 | 2 | -2 | -2 | 8 | /
CCOC(=O)C1(C)C(=O)CC2c3nc4ccccc4cc3CN2C1=O (centres undefined) | -9 | -2 | 0 | -1 | / | /
S=C(Nc1ccccc1Cl)NC1CCC(NC(=S)Nc2ccccc2Cl)CC1 (centres undefined) | 2 | 44* | -3 | 20 | -5 | 4
COC(=O)CNC(=O)Cn1c(=O)n(Cc2ccc(F)cc2)c(=O)c2sccc21 | 4 | -2 | 0 | 1 | 6 | /
N#C/C(=C/c1ccc(OCc2ccc(C(=O)O)cc2)c(Br)c1)c1cccc(F)c1 | 20 | 94* | 86* | 93* | 50* | 16
Cc1cccc(N2CCN(S(=O)(=O)c3ccc4c(c3)CCN4C(=O)CCC(=O)O)CC2)c1C | 5 | 41* | 0 | -3 | 33 | -2
CC(C)(C(=O)N1CCC1(C)C(=O)NS(=O)(=O)c1cccc(Cl)c1)c1ccccc1 (centres undefined) | 3 | -2 | -2 | 4 | / | /
CSc1ccc(C(=S)N2CCN(Cc3ccccc3)CC2)cc1 | -3 | 52* | -1 | -3 | -5 | 25
COc1ccccc1NS(=O)(=O)c1cc(NC(=S)NCCN2CCOCC2)ccc1N1CCOCC1 | 3 | 91* | 0 | 0 | -5 | 69*
O=C(NN=Cc1ccccc1O)c1cccc([N+](=O)[O-])c1 | 38 | 59* | 82* | 36 | 97* | 100*
O=C(Oc1ccc(/C=N/NC(=O)c2ccccn2)cc1)c1ccc(Br)cc1 | -1 | 55* | 55* | 26 | -6 | 1
O=C1CSc2cc(Cl)ccc2N1 | 1 | 37* | 0 | 0 | 10 | 16
O=C(CC(=O)c1cccc([N+](=O)[O-])c1)Nc1ccccc1Cl | -12 | 120* | -2 | -4 | -7 | 0
Cc1ccc2nc(N/N=C\c3ccc([N+](=O)[O-])o3)nc(-c3ccccc3)c2c1 | -33 | 5 | 8 | 15 | 38 | /
COc1ccc(CC(N)c2csc(Nc3ccc(S(C)(=O)=O)cc3)n2)cc1 (centres undefined) | -3 | -2 | -2 | -7 | / | /
S=C1NC[C@H](Cc2ccccc2)N1CC1CCN(CCCC2CCCC2)CC1 | -2 | 43* | 2 | 5 | 16 | 15
O=C(O)c1ccccc1NS(=O)(=O)c1cccc(C(F)(F)F)c1 | 1 | 0 | 0 | 0 | 1 | /
SMILES | SUMO1-SIM PPI | STEP inh | LMPTP inh | DNMT1 inh | Scp-1 inhibitor | STEP inh conf
O=C(NCc1ccccc1)C(c1ccc(-c2ccccc2)cc1)n1c(=O)c(-c2cc3ccccc3[nH]2)nc2ccccc21 (centres undefined) | 0 | / | 5 | / | / | /
CCC(C)(C(=O)NC1CCCC1)N(Cc1cccs1)C(=O)Cc1cccs1 (centres undefined) | -1 | 90* | 1 | 6 | -9 | 0
CNS(=O)(=O)c1cccc(C(=O)OCC(=O)N2CCCC2)c1 | -2 | -2 | 0 | 6 | 2 | /
COc1ccc(C(C)=O)cc1Cn1c(C)c(C(=O)NCc2cccc(C(F)(F)F)c2)sc1=O | -3 | -1 | 1 | -2 | / | /
C[n+]1ccccc1/C=C/c1ccc([N+](=O)[O-])cc1 | -46 | -1 | 1 | -1 | -2 | /
Fc1ccc(-c2csc(Nc3ccccn3)n2)cc1 | -2 | -2 | 2 | -5 | -1 | /
O=C(NCCCN1CCOCC1)C1CCN(S(=O)(=O)c2ccccc2)CC1 | -3 | -2 | -3 | 8 | -2 | /
CC1(C(=O)Nc2cccc(C(F)(F)F)c2)Cc2c(-c3cccc(C(N)=O)c3)ccnc2O1 (centres undefined) | 1 | -1 | 1 | 2 | / | /
CCOc1ccc(/C=N/NC(=O)c2[nH]c3ccc(C)cc3c2C)cc1 | 23 | 80* | 30 | -7 | -5 | 6
COCCn1c(SCC(=O)Nc2ccc3[nH]c(=O)[nH]c3c2)nc2ccccc2c1=O | 6 | 38* | -2 | 2 | -16 | 3
CCOc1ccccc1OCCOCCOc1c(Cl)cccc1Cl | 1 | 2 | 1 | 9 | -10 | /
O=C(NCC[C@@H]1CC[C@@H](NS(=O)(=O)Cc2ccccc2)[C@@H](CO)O1)C1CC1 | 10 | / | 1 | / | / | /
O=C(CSc1nnc(-c2ccc(F)cc2)n1CC1CCCO1)NCc1ccco1 (centres undefined) | -54 | -3 | -9 | -4 | -5 | /
CCOC(=O)[C@@H]1[C@H]2COc3ccccc3[C@@H]2N2C(=O)N(c3cccc(F)c3)C(=O)[C@]12C | 1 | 0 | -1 | 1 | -11 | /
CC(C)[C@H](NC(=O)[C@H](Cc1ccccc1)n1c(=O)[nH]c2ccccc2c1=O)C(=O)N1CCC[C@H]1C(=O)O | 0 | -2 | -1 | 2 | 12 | /
CCC1CCCCN1CCCNC(=O)CCCOc1cc(=O)n(C)c2ccccc12 (centres undefined) | 1 | -1 | -1 | 6 | -5 | /
COc1ccc(OCC(=O)Nc2ccc3oc(-c4ccncc4)nc3c2)cc1 | -1 | 49* | 4 | -2 | 34 | 11
Cc1n[nH]c(=O)nc1NCc1ccc(Cl)cc1 | -2 | 39* | -2 | 3 | 0 | 20
O=C(O)CCCCCn1c(SCc2cc(=O)n3cc(Cl)ccc3n2)nc2ccsc2c1=O | -14 | 65* | -1 | 0 | 0 | 12
Cc1ccc(NC(=S)NCC2CCN(C(C)c3ccccc3)C2)cc1 (centres undefined) | 0 | 47* | 1 | 0 | -10 | 10
